# NF-kB neuron act = compounds increasing NF-kB expression in human neuronal cells; NF-kB reporter expression; hits give high values; fold change at 12.5 µM; actives 1.6% (n = 190,000); AID 1239; in the data active = fold change above about 3.3
# STAT1 inh = inhibitors of IFN-gamma induced STAT1 signaling. NIH 3T3 STAT1-luciferase reporter, luminescence. inhibition, % at 5.5 µM. actives 0.35% (n = 200,000);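 active = inhibition above a set limit, the mean inhibition across all tested compounds plus 3 SD, cut at about 34% in these data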;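 note: 0% = IFN-gamma with DMSO and 100% = IFN-gamma with 300 µM nifuroxazide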
# STAT3 act = activators of IL-6 induced STAT3 signaling. activation (% of control), % at 5.6 µM. U3A cells, IL-6 STAT3-luciferase reporter, luminescence; 100% = signal with IL-6 EC80 alone. AID 871. actives 0.91% (n = 190,000);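 active = activation above the screen-wide mean of compound activation plus 3 SD, cut at about 130% in these data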;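 note: 0% = background luminescence of wells with medium and substrate only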
#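 Material: human STAT1-deficient U3A cells with stable STAT3-luciferase reporter / Probe or stimulus: IL-6 stimulus at 33 ng/mL final / Schedule: 1 h compound pre-exposure, 6 h IL-6 stimulation, 37 °C / Technique: luminescence / Read-out basis: percent of IL-6-only median luminescence / Control set: IL-6-only high control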
# APP 5'UTR act = activates APP 5'UTR luciferase reporter | SH-SY5Y APP 5'UTR luciferase reporter, luminescence; zero percent = DMSO vehicle wells | activation, % at 2 µM | actives 1% (n = 190,000) | AID 1276;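 active = activation above a set limit, based on mean plus 3 SD of controls, cut at about 140% in these data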
# STAT1 activator = STAT1 signaling activation | NIH 3T3 STAT1-luciferase reporter, IFN-gamma, luminescence; 100% = IFN-gamma alone, no compound | AID 932 | actives 2.6% (n = 200,000) | activation (% of control), % at 5.5 µM;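 active = activation above the screen-wide mean activation plus 3 SD, cut at about 130% in these data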;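 note: raw ratio to IFN-gamma control signal so 100% means no change and 0% no light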
# STAT3 blocker = STAT3 signaling inhibition. AID 862. actives 0.89% (n = 190,000). inhibition, % at 5.5 µM. U3A cells, IL-6 STAT3-luciferase reporter, luminescence; host cell line lacks STAT1;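 active = inhibition above the mean inhibition across all screened compounds plus 3 SD, cut at about 44% in these data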;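 note: 0% = DMSO only wells and 100% = 100 µM nifuroxazide control wells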
# STAT1 act conf = STAT1 activation, confirmation assay. shares compounds with STAT1 activator. NIH 3T3 STAT1-luciferase reporter, IFN-gamma potentiation, luminescence; 100% = IFN-gamma EC80 alone, no compound. activation (% of control), % at 5.7 µM. actives 97% (n = 1,200);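 active = activation above a set limit carried over from the earlier primary STAT1 screen, cut at about 140% in these data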;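 note: simple ratio to median IFN-gamma plus DMSO wells so 0% means no light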
# NFkB act STAT1ct = counter-screen for STAT1 activators: NF-kappaB activation; HEK293T NF-kB luciferase reporter, TNF-alpha stimulated, luminescence; 100% = TNF-alpha with vehicle only; activation (% of control), % at 5.7 µM; AID 1306; actives 43% (n = 1,200); shares compounds with STAT1 activator;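 active = activation above the mean of solvent-only control wells plus 3 SD, set per campaign, cut at about 130% in these data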;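 note: TNF-alpha given at a submaximal dose yielding about 80% of full reporter signal; values are well signal over median control so 100% means no change and 0% no light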
# STAT3 act 2 = activates human STAT3, counter-screen to STAT1 activators | shares compounds with STAT1 activator | U3A cells STAT3-luciferase reporter, IL-6, luminescence; cells lack STAT1; 100 = IL-6 alone, no compound effect | activation (% of control), % at 5.7 µM | actives 46% (n = 1,200) | AID 1316;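 active = activation above the solvent-only control well mean plus 3 SD, set per plate batch, cut at about 110% in these data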;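 note: 0% = no luminescence and 100% = median IL-6 plus DMSO wells; higher means more STAT3 reporter activation so hits are non-selective activators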
# Starred values were filed as active, the others as inactive; . = no result given. An excerpt weighted towards active compounds, which were near 5.1% of everything screened.
SMILES,NF-kB neuron act,STAT1 inh,STAT3 act,APP 5'UTR act,STAT1 activator,STAT3 blocker,STAT1 act conf,NFkB act STAT1ct,STAT3 act 2
Cc1ccc(OCC(=O)N2CCc3ccccc32)cc1,2.6,-62,100,156*,155*,-2,192*,134*,105
O=C(OCc1csc(-c2ccccc2)n1)c1cccs1,3,-57,96,17,152*,8,181*,120,108
Cc1cc(C)n(-c2ccc(C(=O)Nc3nc4ccccc4s3)cc2)n1,3.9*,-80,100,109,174*,6,225*,141*,105
Cc1ccc(Cn2ccc(O)c(Cc3ccccc3)c2=O)cc1,0.86,-1,98,-19,99,7,.,.,.
c1cncc(-c2nnc(-c3cccs3)o2)c1,1.2,-25,90,-2,123,14,.,.,.
COc1ccc(-c2csc(-c3ccccc3)n2)c(OC)c1,12*,-61,93,195*,153*,13,227*,144*,144*
COc1ccc(C(=O)N/N=C2\CCc3ccccc32)cc1OC,1.4,-14,104,-4,112,3,.,.,.
O=C1c2cccc(OCC(=O)N3N=C(c4cccs4)CC3c3ccc(F)cc3)c2CCN1Cc1cccnc1 (stereo unspecified),0.46,13,85,16,88,20,.,.,.
Cc1c(C(=O)Nc2nc3ccccc3[nH]2)oc2ccc(Br)cc12,1.1,-15,86,40,114,12,.,.,.
O=c1[nH]ncc(N/N=C\c2ccc(O)cc2O)c1Cl,1.1,1,91,-3,101,15,.,.,.
O=C(Nc1ccc2c(c1)CCC2)c1ccccc1F,8.3*,-87,78,183*,179*,27,222*,123,97
CCN(CC(=O)NCc1cccs1)C(=O)CCc1c[nH]c2ccccc12,1,5,95,-2,95,11,.,.,.
COC(=O)Nc1ccc(S(=O)(=O)N2CCC(C(=O)NC3CCCCC3)CC2)cc1,1.1,-2,91,2,101,14,.,.,.
CCC(=O)c1ccc(OCCn2cnc3ccccc32)cc1,1.1,0,94,15,98,12,.,.,.
Cc1ccc2nc(SCn3nnc4ccccc4c3=O)[nH]c2c1,3.8*,-70,124,175*,163*,-24,180*,120,129*
CC(C)C(=O)Nc1ncc(Cc2ccc(Cl)cc2)s1,2.6,-10,97,-14,108,6,.,.,.
CCOC(=O)CSc1nc2cc(OC)ccc2cc1C#N,8.1*,-75,104,173*,168*,-2,259*,145*,112*
NNc1nc2c(F)cc(F)cc2s1,1.3,-63,115,167*,156*,-15,128,121,116*
Cc1ccccc1NCc1ccccc1O,1,12,86,-14,89,23,.,.,.
Cc1occc1C(=O)Nc1ccc2c(c1)CCC2,4.7*,-61,96,144*,156*,4,176*,130,109
COc1ccc(C(=O)Nc2cc(C)on2)cc1,3.1,-22,83,92,122,26,.,.,.
CCOc1ccc(/C=N/N(C)c2ccccc2)cc1OC,4.9*,-69,103,88,163*,4,187*,142*,109
Cc1nnc(SCc2nnc(-c3ccccc3Br)o2)n1-c1ccccc1,0.98,5,106,8,95,-4,.,.,.
COc1cc(/C=N/OCC(=O)NC2CCCCC2C)ccc1OCc1ccc(Cl)cc1 (stereo unspecified),5*,-65,113,141*,158*,-15,182*,134*,107
S=c1[nH]nc(-c2cc(-c3ccco3)[nH]n2)n1-c1ccccc1,1.1,1,96,-9,100,9,.,.,.
SMILES,NF-kB neuron act,STAT1 inh,STAT3 act,APP 5'UTR act,STAT1 activator,STAT3 blocker,STAT1 act conf,NFkB act STAT1ct,STAT3 act 2
Cn1ccc(C(=O)Nc2ccc(Br)cc2Br)n1,7.6*,-72,95,143*,168*,4,200*,124,102
O=c1oc(Nc2cccc(F)c2)nc2ccccc12,2.2,-13,100,68,112,12,.,.,.
CCCN1C=CC(=C/C=C(\C#N)C(=O)OCC)C=C1,2.8,-70,113,120,164*,-10,183*,124,134*
O=C(N=Nc1c(O)[nH]c2ccccc12)c1ccco1,2.9,-58,109,142*,155*,-11,179*,127,126*
CN(C)/C=C1\C(=O)N(c2ccc([N+](=O)[O-])cc2)N=C1c1ccccc1,1.1,-92,118,31,184*,-9,173*,126,120*
C=CCn1c[n+](CC(=O)c2ccc(Br)s2)c2ccccc21,1,-3,100,-11,101,3,.,.,.
O=C(COc1ccccc1)Nc1ccncc1,1.4,9,98,-10,90,6,.,.,.
O=C1C(c2cc(=O)c3ccccc3[nH]2)=C(O)c2ccccc21,7*,-102,95,144*,191*,8,193*,125,118*
COC(=O)C1SCC2C(=O)N(Cc3ccc(Cl)c(Cl)c3)CC(=O)N21 (stereo unspecified),1.1,-16,92,-14,113,16,.,.,.
CC1CCc2nc(NC(=O)C3CCCO3)sc2C1 (stereo unspecified),3.5*,-66,90,172*,161*,12,189*,103,96
COc1ccc2nc(SCC(C)=O)c(C#N)cc2c1,5.8*,-101,102,138*,190*,1,312*,139*,93
CCOC(=O)Cn1nc(-c2ccc(Cl)cc2)cc1N,1.3,-16,100,12,115,4,.,.,.
O=C(Nc1ccc2c(c1)CCC2)c1ccc(F)cc1,8.5*,-81,71,197*,174*,32,233*,114,87
CCNC(=O)NCc1c(C)c(C)n(Cc2ccccc2)c1-n1cccc1,1,9,99,1,90,4,.,.,.
